The source made the active and inactive calls. No cut-off for these calls is given here.
Experiments:
[1] = test system: Nucleic Acid; experiment: Binding affinity to human Duplex DNA of sequence 5'-FAM-dTATAGCTATA-HEG-TATAGCTATA-TAMRA-3' assessed as change in melting temperature by FRET DNA melting assay; type: nucleic-acid assay
[2] = test system: IMR-90 (Homo sapiens); experiment: Cytotoxicity against human IMR90 cell after 72 hrs by SRB assay; conditions: IMR-90, 72 h
[3] = test system: A549; experiment: Cytotoxicity against human A549 cell after 72 hrs by SRB assay; type: functional, cell-based; conditions: A549, 72 h
[4] = test system: Nucleic Acid; experiment: Binding affinity to human telomeric G4 DNA of sequence 5'-FAM-d(GGG[TTAGGG]3)-TAMRA-3' assessed as change in melting temperature by FRET DNA melting assay; type: nucleic-acid assay
[5] = Cytotoxicity against human IMR90 cell after 72 hrs by SRB assay; type: cell-based; conditions: IMR-90, 72 h
[6] = test system: MCF7; experiment: Cytotoxicity against human MCF7 cell after 72 hrs by SRB assay; type: functional, cell-based; conditions: MCF7, 72 h
[7] = test system: MCF7 (Homo sapiens); experiment: Cytotoxicity against human MCF7 cell after 72 hrs by SRB assay; conditions: MCF7, 72 h
[8] = test system: MCF7; experiment: Cytotoxic activity in human MCF7 cell assessed by number of scenescence cell at 15 uM after 4 weeks; type: functional
Method in brief: (§1)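 Long-term MCF7 or A549 cultures were dosed at the start and then re-dosed three times weekly. At each re-dose the medium was discarded, cells were PBS-washed, and fresh medium plus compound was added. For staining, 1 × 10^5 cells per well were plated in medium with compound. After 24 h they were stained for senescence-associated β-galactosidase, and blue cells were counted by microscopy.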

[9] = molecular target: Telomerase reverse transcriptase (Homo sapiens) (UniProt O14746); experiment: Inhibition of Telomerase by TRAP-LIG assay
Chain of Telomerase reverse transcriptase (Homo sapiens) (O14746 whole entry): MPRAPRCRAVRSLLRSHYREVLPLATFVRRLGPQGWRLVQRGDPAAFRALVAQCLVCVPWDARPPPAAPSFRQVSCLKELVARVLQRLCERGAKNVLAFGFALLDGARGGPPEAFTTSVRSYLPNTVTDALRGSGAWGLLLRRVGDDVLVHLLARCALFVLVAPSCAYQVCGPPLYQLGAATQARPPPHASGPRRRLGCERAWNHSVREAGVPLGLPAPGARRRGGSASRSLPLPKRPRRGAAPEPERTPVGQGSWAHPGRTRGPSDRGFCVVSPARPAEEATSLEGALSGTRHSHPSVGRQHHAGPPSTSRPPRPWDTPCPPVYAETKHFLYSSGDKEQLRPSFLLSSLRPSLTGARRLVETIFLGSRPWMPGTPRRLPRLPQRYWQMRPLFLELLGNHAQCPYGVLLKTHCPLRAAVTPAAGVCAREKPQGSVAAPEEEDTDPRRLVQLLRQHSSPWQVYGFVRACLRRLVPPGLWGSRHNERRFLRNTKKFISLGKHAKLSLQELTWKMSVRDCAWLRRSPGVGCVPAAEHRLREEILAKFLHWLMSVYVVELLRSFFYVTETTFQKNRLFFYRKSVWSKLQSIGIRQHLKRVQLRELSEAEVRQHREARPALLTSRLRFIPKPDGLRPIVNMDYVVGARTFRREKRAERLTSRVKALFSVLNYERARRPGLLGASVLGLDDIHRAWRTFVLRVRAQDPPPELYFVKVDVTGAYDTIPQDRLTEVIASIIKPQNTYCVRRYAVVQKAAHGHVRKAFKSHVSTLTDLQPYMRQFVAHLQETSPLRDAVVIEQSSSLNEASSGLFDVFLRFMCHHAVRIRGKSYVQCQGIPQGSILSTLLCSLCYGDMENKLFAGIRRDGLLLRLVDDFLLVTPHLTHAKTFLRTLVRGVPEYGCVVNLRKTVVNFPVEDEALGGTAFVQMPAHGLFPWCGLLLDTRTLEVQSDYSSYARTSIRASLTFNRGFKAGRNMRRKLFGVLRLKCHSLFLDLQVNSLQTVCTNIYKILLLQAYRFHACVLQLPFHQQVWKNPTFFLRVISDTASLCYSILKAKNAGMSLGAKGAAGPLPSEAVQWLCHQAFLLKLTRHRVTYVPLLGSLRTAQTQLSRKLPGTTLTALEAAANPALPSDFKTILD

[10] = test system: MCF7; experiment: Cytotoxic activity in human MCF7 cell assessed by number of scenescence cell at 5 uM after 5 weeks; type: functional; method in brief: as §1
[11] = test system: MCF7; experiment: Cytotoxic activity in human MCF7 cell assessed by number of scenescence cell at 15 uM after 5 weeks; type: functional; method in brief: as §1
[12] = test system: MCF7; experiment: Cytotoxic activity in human MCF7 cell assessed by number of scenescence cell at 5 uM after 4 weeks; type: functional; method in brief: as §1
[13] = test system: Nucleic Acid; experiment: Telomere shortening in DNA assessed by measuring telomere length after 6 weeks; type: nucleic-acid assay
[14] = test system: A549; experiment: Cytotoxic activity in human A549 cell assessed by number of scenescence cell at 10 uM after 5 weeks; type: functional; method in brief: as §1
[15] = test system: A549; experiment: Cytotoxic activity in human A549 cell assessed by number of scenescence cell at 10 uM after 3 weeks; type: functional; method in brief: as §1
[16] = test system: A549; experiment: Cytotoxic activity in human A549 cell assessed by number of scenescence cell at 35 uM after 3 weeks; type: functional; method in brief: as §1
[17] = test system: A549; experiment: Cytotoxic activity in human A549 cell assessed by number of scenescence cell at 35 uM after 1 week; type: functional; method in brief: as §1
[18] = test system: A549; experiment: Cytotoxic activity in human A549 cell assessed by number of scenescence cell at 35 uM after 4 weeks; type: functional; method in brief: as §1
[19] = test system: MCF7; experiment: Cytotoxic activity in human MCF7 cell assessed by number of scenescence cell at 35 uM after 1 week; type: functional; method in brief: as §1
[20] = test system: MCF7; experiment: Cytotoxic activity in human MCF7 cell assessed by number of scenescence cell at 25 uM after 3 weeks; type: functional; method in brief: as §1
[21] = test system: A549; experiment: Cytotoxic activity in human A549 cell assessed by number of scenescence cell at 10 uM after 1 weeks; type: functional; method in brief: as §1
[22] = test system: A549; experiment: Cytotoxic activity in human A549 cell assessed by number of scenescence cell at 35 uM after 5 weeks; type: functional; method in brief: as §1
[23] = test system: MCF7; experiment: Cytotoxic activity in human MCF7 cell assessed as number of scenescence cell at 10 uM after 4 weeks; type: functional; method in brief: as §1
[24] = test system: MCF7; experiment: Cytotoxic activity in human MCF7 cell assessed as number of scenescence cell at 10 uM after 1 week; type: functional; method in brief: as §1
[25] = test system: A549; experiment: Cytotoxic activity in human A549 cell assessed by number of scenescence cell at 25 uM after 1 week; type: functional; method in brief: as §1
[26] = test system: A549; experiment: Cytotoxic activity in human A549 cell assessed by number of scenescence cell at 25 uM after 3 weeks; type: functional; method in brief: as §1
[27] = test system: MCF7 (Homo sapiens); experiment: Cytotoxicity against human MCF7 at 10 uM by assessed as population doublings SRB assay
[28] = test system: MCF7; experiment: Cytotoxic activity in human MCF7 cell assessed as number of scenescence cell at 10 uM after 5 weeks; type: functional; method in brief: as §1
[29] = test system: MCF7; experiment: Cytotoxic activity in human MCF7 cell assessed as number of scenescence cell at 10 uM after 3 weeks; type: functional; method in brief: as §1
[30] = test system: A549; experiment: Cytotoxic activity in human A549 cell assessed by number of scenescence cell at 25 uM after 5 weeks; type: functional; method in brief: as §1
[31] = test system: MCF7; experiment: Cytotoxicity against human MCF7 by SRB assay; type: functional, cell-based
[32] = test system: A549; experiment: Cytotoxic activity in human A549 cell assessed by number of scenescence cell at 10 uM after 4 weeks; type: functional; method in brief: as §1
[33] = test system: A549; experiment: Cytotoxic activity in human A549 cell assessed by number of scenescence cell at 25 uM after 4 weeks; type: functional; method in brief: as §1
[34] = test system: MCF7; experiment: Cytotoxic activity in human MCF7 cell assessed by number of scenescence cell at 25 uM after 1 week; type: functional; method in brief: as §1

For CN1CCN(CCCNc2ccc(NC(=O)c3cccc4c(=O)c5cccc(C(=O)Nc6ccc(NCCCN7CCN(C)CC7)cc6)c5[nH]c34)cc2)CC1, the ΔTm [1] was 1.5 °C, the IC50 [2] was > 100 µM and the IC50 [3] was > 100 µM. For the same molecule, the ΔTm [4] was 28 °C.
In the case of Cn1cc(NC(=O)c2cccc3c(=O)c4cccc(C(=O)Nc5cc(C(=O)NCCCN6CCCC6)n(C)c5)c4[nH]c23)cc1C(=O)NCCCN1CCCC1, the ΔTm [1] is reported as 0 °C, the IC50 [2] is reported as > 100 µM and the IC50 [3] is reported as 21 µM. It also gave a ΔTm [4] of 15 °C.
In the case of O=C(CCCN1CCCC1)Nc1ccc(NC(=O)c2cccc3c(=O)c4cccc(C(=O)Nc5ccc(NC(=O)CCCN6CCCC6)cc5)c4[nH]c23)cc1, the ΔTm [1] is reported as 0 °C, the IC50 [2] is reported as > 100 µM and the IC50 [3] is reported as 8 µM. It also gave a ΔTm [4] of 15 °C.
For CN1CCN(CCC(=O)Nc2ccc(NC(=O)c3cccc4c(=O)c5cccc(C(=O)Nc6ccc(NC(=O)CCN7CCN(C)CC7)cc6)c5[nH]c34)cc2)CC1, the ΔTm [1] was 1.5 °C, the IC50 [2] was > 100 µM and the IC50 [3] was > 100 µM. For the same molecule, the ΔTm [4] was 31 °C.
With O=C(CCC(=O)N1CCCC1)Nc1ccc(NC(=O)c2cccc3c(=O)c4cccc(C(=O)Nc5ccc(NC(=O)CCC(=O)N6CCCC6)cc5)c4[nH]c23)cc1 the ΔTm [1] was 0 °C, the IC50 [2] was > 100 µM and the IC50 [3] was 27 µM. It also gave a ΔTm [4] of 0 °C.
With O=C(CN1CCCC1)Nc1ccc(NC(=O)c2cccc3c(=O)c4cccc(C(=O)Nc5ccc(NC(=O)CN6CCCC6)cc5)c4[nH]c23)cc1 the ΔTm [1] was 0.5 °C, the IC50 [2] was > 100 µM and the IC50 [3] was > 100 µM. It also gave a ΔTm [4] of 25.5 °C.
For O=C(CCCCN1CCCC1)Nc1ccc(NC(=O)c2cccc3c(=O)c4cccc(C(=O)Nc5ccc(NC(=O)CCCCN6CCCC6)cc5)c4[nH]c23)cc1, the IC50 [5] was 2 µM, the ΔTm [1] was 0.75 °C and the IC50 [6] was > 100 µM. It also gave an IC50 [3] of 43 µM and a ΔTm [4] of 22.5 °C.
In the case of O=C(Nc1ccc(NCCCN2CCOCC2)cc1)c1cccc2c(=O)c3cccc(C(=O)Nc4ccc(NCCCN5CCOCC5)cc4)c3[nH]c12, the ΔTm [1] is reported as 0 °C, the IC50 [2] is reported as > 100 µM and the IC50 [3] is reported as > 100 µM. The ΔTm [4] was 20 °C and the IC50 [7] was > 100 µM.
For O=C(Nc1ccc(NCCCN2CCCC2)cc1)c1cccc2c(=O)c3cccc(C(=O)Nc4ccc(NCCCN5CCCC5)cc4)c3[nH]c12, the ΔTm [1] was 2.5 °C, the IC50 [2] was > 100 µM and the IC50 [3] was 66 µM. For the same molecule, the ΔTm [4] was 33 °C.
In the case of O=C(CCN1CCCC1)Nc1ccc(NC(=O)c2cccc3c(=O)c4ccccc4[nH]c23)cc1, the ΔTm [1] is reported as 0.5 °C, the IC50 [2] is reported as 7.5 µM and the IC50 [3] is reported as 16 µM. The ΔTm [4] was 11 °C and the IC50 [7] was 9 µM.
For CN(C)CCC(=O)Nc1ccc(NC(=O)c2cccc3c(=O)c4cccc(C(=O)Nc5ccc(NC(=O)CCN(C)C)cc5)c4[nH]c23)cc1, the Activity [8] was 0%, the ΔTm [1] was 2.5 °C and the Activity [9] was “inactive”. For the same molecule, the Activity [10] was 2%, the Activity [11] was 5% and the Activity [12] was 2%. For the same molecule, the Activity [13] was “inactive”, the IC50 [2] was > 100 µM and the IC50 [3] was 15 µM. It also gave a ΔTm [4] of 32 °C.
In the case of CN(C)CCCNC(=O)c1cccc2c(=O)c3cccc(C(=O)NCCCN(C)C)c3[nH]c12, the ΔTm [1] is reported as 1 °C, the IC50 [2] is reported as > 100 µM and the IC50 [3] is reported as 62 µM. It also gave a ΔTm [4] of 7 °C.
For CN(C)CCCNc1ccc(NC(=O)c2cccc3c(=O)c4cccc(C(=O)Nc5ccc(NCCCN(C)C)cc5)c4[nH]c23)cc1, the ΔTm [1] was 2.5 °C, the IC50 [2] was > 100 µM and the IC50 [3] was > 100 µM. It also gave a ΔTm [4] of 31 °C.
In the case of O=C(CCN1CCOCC1)Nc1ccc(NC(=O)c2cccc3c(=O)c4cccc(C(=O)Nc5ccc(NC(=O)CCN6CCOCC6)cc5)c4[nH]c23)cc1, the ΔTm [1] is reported as 0 °C, the IC50 [2] is reported as > 100 µM and the IC50 [3] is reported as > 100 µM. For the same molecule, the ΔTm [4] was 19 °C and the IC50 [7] was > 100 µM.
With O=C(CCN1CCCC1)Nc1ccc(NC(=O)c2cccc3c(=O)c4cccc(C(=O)Nc5ccc(NC(=O)CCN6CCCC6)cc5)c4[nH]c23)cc1 the ΔTm [1] was 2.5 °C, the IC50 [2] was > 100 µM and the IC50 [3] was 16 µM. The ΔTm [4] was 34 °C.
With O=C(CCN1CCCC1)Nc1cccc(NC(=O)c2cccc3c(=O)c4cccc(C(=O)Nc5cccc(NC(=O)CCN6CCCC6)c5)c4[nH]c23)c1 the Activity [14] was 0%, the Activity [15] was 12% and the Activity [16] was 30%. For the same molecule, the Activity [17] was 8%, the Activity [18] was 0% and the ΔTm [1] was 3 °C. The Activity [19] was 12%, the Activity [9] was “inactive” and the Activity [20] was 25%. For the same molecule, the Activity [21] was 0%, the Activity [22] was 0% and the Activity [23] was 0%. It also gave an Activity [24] of 2%, an Activity [25] of 9% and an Activity [26] of 21%. The Activity [13] was “inactive”, the Activity [27] was 17.5 and the Activity [28] was 1%. For the same molecule, the IC50 [2] was > 100 µM, the Activity [29] was 3% and the Activity [30] was 0%. The IC50 [31] was 84 µM, the IC50 [3] was > 100 µM and the Activity [32] was 0%. The Activity [33] was 0%, the ΔTm [4] was 29 °C and the Activity [34] was 3%.
With O=C(CCN1CCCCC1)Nc1ccc(NC(=O)c2cccc3c(=O)c4cccc(C(=O)Nc5ccc(NC(=O)CCN6CCCCC6)cc5)c4[nH]c23)cc1 the ΔTm [1] was 1.5 °C, the IC50 [2] was > 100 µM and the IC50 [3] was > 100 µM. It also gave a ΔTm [4] of 31 °C.
For O=C(CCn1ccnc1)Nc1ccc(NC(=O)c2cccc3c(=O)c4cccc(C(=O)Nc5ccc(NC(=O)CCn6ccnc6)cc5)c4[nH]c23)cc1, the ΔTm [1] was 0.5 °C, the IC50 [2] was > 100 µM and the IC50 [3] was 19 µM. It also gave a ΔTm [4] of 15 °C.
For O=C(CCNC1CCCCC1)Nc1ccc(NC(=O)c2cccc3c(=O)c4cccc(C(=O)Nc5ccc(NC(=O)CCNC6CCCCC6)cc5)c4[nH]c23)cc1, the ΔTm [1] was 0 °C, the IC50 [2] was > 100 µM and the IC50 [3] was 31 µM. It also gave a ΔTm [4] of 24.5 °C.

— ChEMBL document CHEMBL1155326, “Design, synthesis and evaluation of 4,5-di-substituted acridone ligands with high G-quadruplex affinity and selectivity, together with low toxicity to normal cells” (Bioorg Med Chem Lett, 2009)
